Test results reported in ChEMBL document CHEMBL1124965, “Synthesis and dopamine agonist properties of (+-)-trans-3,4,4a,10b-tetrahydro-4-propyl-2H,5H-[1]benzopyrano [4,3-b]-1,4-oxazin-9-ol and its enantiomers” (J Med Chem, 1990).

How the values were obtained:
Mus musculus = test: Inhibition of locomotor activity (LMA) in mice by the compound administered intraperitoneally.; type: functional
Method in brief: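 Spontaneous exploratory locomotor activity in mice after ip dosing; ED50 derived from four doses with at least three animals per dose.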

Rattus norvegicus [1] = test: Inhibition of dopamine neuronal firing activity in the rat substantia nigra DA neutrons (2.2 mg/kg administered intraperitoneally); type: functional
Method in brief: (§1)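 Chloral hydrate-anesthetized rats; zona compacta DA cells recorded, identified by waveform and firing pattern, site confirmed histologically. Drug given ip via indwelling catheter. Baseline is the mean of the 2 min before injection; effect is the mean over the 1-min period of maximal inhibition; percent decrease, N = 3–4 cells.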

Rattus norvegicus [2] = test: Reversal of reserpine-induced depression in rat (dose administered subcutaneously) Values generated from three doses;5-10 rats were used per dose.; type: functional; conditions: sc
Method in brief: (§2)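 Rats pretreated with reserpine 5 mg/kg 24 h before testing; drug given sc and reversal of spontaneous locomotor inhibition measured; ED50 derived from three doses with 5–10 rats per dose.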

Rattus norvegicus [3] = test: Inhibition of gamma-butyrolactone-stimulated DOPA synthesis in the corpus striatum of rats (dose administered subcutaneously); type: functional; conditions: sc
Method in brief: (§3)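 Male Long-Evans rats dosed 30 min before GBL (750 mg/kg ip) plus decarboxylase inhibitor NSD 1015 (100 mg/kg ip); killed 30 min later. Striatal DOPA measured by HPLC with electrochemical detection. Expressed as percentage reversal versus GBL/NSD 1015-treated animals; N = 4–5.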

Rattus norvegicus [4] = test: Inhibition of gamma-butyrolactone-stimulated DOPA synthesis in the corpus striatum of rats (30 mg/kg administered intraperitoneally); type: functional; method in brief: as §3
Rattus norvegicus [5] = test: Inhibition of locomotor activity (LMA) in rats generated from four doses of 5-12 animals per dose (dose administered subcutaneously); conditions: sc
D(2) dopamine receptor [6] = target: T1, D(2) dopamine receptor (Rattus norvegicus, UniProt P61169); test: Concentration inhibiting specific binding of [3H]haloperidol to Dopamine receptor D2 from rat striatal brain.
D(2) dopamine receptor [7] = target: T1, D(2) dopamine receptor; test: Affinity for [3H]N-propylnorapomorphine (NPA) Dopamine receptor D2
Rattus norvegicus [8] = organism: Rattus norvegicus; test: Inhibition of gamma-butyrolactone-stimulated DOPA synthesis in the corpus striatum of rats; type: functional; method in brief: as §3
Rattus norvegicus [9] = test: Reversal of reserpine-induced depression in rat (dose administered subcutaneously); type: functional; conditions: sc; method in brief: as §2
Rattus norvegicus [10] = test: Inhibition of locomotor activity (LMA) in rats generated from four doses of 5-12 animals per dose (dose administered po)
Rattus norvegicus [11] = test: Inhibition of dopamine neuronal firing activity in the rat substantia nigra DA neutrons (0.25 mg/kg administered intraperitoneally); type: functional; method in brief: as §1
Rattus norvegicus [12] = test: Reversal of reserpine-induced depression in rat (dose administered subcutaneously) Values generated from three doses; 5-10 rats were used per dose.; conditions: sc
Rattus norvegicus [13] = test: Inhibition of gamma-butyrolactone-stimulated DOPA synthesis in the corpus striatum of rats (2 mg/kg administered intraperitoneally); type: functional; method in brief: as §3
[14] = Mus musculus, ip, read-out: ED50

T1 sequence (P61169 whole entry): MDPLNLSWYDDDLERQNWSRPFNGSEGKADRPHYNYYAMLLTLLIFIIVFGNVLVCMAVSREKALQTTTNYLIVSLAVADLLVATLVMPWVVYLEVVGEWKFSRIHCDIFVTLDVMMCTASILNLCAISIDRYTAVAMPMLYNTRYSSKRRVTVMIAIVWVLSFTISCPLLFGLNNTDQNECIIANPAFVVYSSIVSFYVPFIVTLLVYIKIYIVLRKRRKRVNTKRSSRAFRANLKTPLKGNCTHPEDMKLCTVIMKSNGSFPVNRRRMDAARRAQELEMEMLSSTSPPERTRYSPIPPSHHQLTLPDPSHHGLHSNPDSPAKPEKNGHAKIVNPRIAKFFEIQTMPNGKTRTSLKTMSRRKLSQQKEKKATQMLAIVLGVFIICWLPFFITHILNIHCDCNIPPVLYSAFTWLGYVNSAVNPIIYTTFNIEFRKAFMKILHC

Row | SMILES | ED50 (Mus musculus; [14]) [mg/kg] | Decrease (Rattus norvegicus [1]) [%] | ED50 (Rattus norvegicus [2]) [mg/kg] | ED50 (Rattus norvegicus [3]) [mg/kg] | Percent reversal of GBL-stimulated DOPA synthesis (Rattus norvegicus [4]) [%] | ED50 (Rattus norvegicus [5]) [mg/kg] | IC50 (D(2) dopamine receptor [6]) [µM] | ED50 (Mus musculus) [mg/kg] | IC50 (D(2) dopamine receptor [7]) [µM] | Dose (Rattus norvegicus [8]) [%] | ED50 (Rattus norvegicus [9]) [mg/kg] | ED50 (Rattus norvegicus [10]) [mg/kg] | Decrease (Rattus norvegicus [11]) [%] | ED50 (Rattus norvegicus [12]) [mg/kg] | Increase (Rattus norvegicus [13]) [%]
1 | CCCN(CCC)C1COc2ccc(O)cc2C1 (stereo not given) | 11.3 | 100 | 13.4 | 0.04 | 100 | 0.17 |  |  |  |  |  |  |  |  | 
2 | CCCN1CCO[C@@H]2c3cc(O)ccc3OC[C@H]21 (racemic) |  | 99 |  |  | 61.8 |  | 0.9 | 11 |  |  |  |  |  |  | 
3 | CCCN1CCO[C@@H]2c3cc(O)ccc3OC[C@H]21 |  | 100 |  | 0.03 | 88.4 | 0.03 | 0.409 | 5.4 | 0.123 | 100 | 6.25 | 5.8 |  |  | 
4 | CCCN1CCO[C@H]2c3cc(O)ccc3OC[C@@H]21 | > 30 | 9 |  |  | 0 |  | > 100 |  |  |  |  |  |  |  | 
5 | CN1CCc2cccc3c2[C@H]1Cc1ccc(O)c(O)c1-3 [APOMORPHINE] | 0.3 |  |  | 0.06 |  | 0.021 |  |  |  |  |  |  | 100 | 0.096 | 100
